{"source": "PubChem BioAssay AID504382", "about": "(The Scripps Research Institute Molecular Screening Center, 2011)", "note": "Hit rate of the full screen: of about 2,500 compounds, about 460 (18%) were called active. Only a sample is shown. Unmarked numbers belong to inactive results.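 The calls were made as follows: active = mean activation above a cutoff of low control average plus 3 SD from the earlier screen (cut at about 12% in these data); inactive = the rest.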"}
{"test": "compound fluorescence interference without thin filaments, confirmation, artefact control for cardiac RTF calcium sensitizer project, biochemical (AID 504382)", "settings": "IANBD fluorescence interference counterscreen, buffer, EC20 Ca2+; at 7.2 µM; active compounds read high; scaled: EC20 calcium 0, EC100 calcium 100", "summary_of_the_method": "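Medium: MOPS/KCl/MgCl2/EGTA/NTA/DTT buffer, pH 7.2 | Reagent: EC20 calcium, 0.472 mM | Compound dosing: 7.2 µM single dose | Times: 15 min compound exposure at 25 °C | Signal: Fluorescence, 480/540 nm | Measure: Interference relative to controls | Repeats: Triplicate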"}
{"smiles": "CC(NC(=O)COc1ccc(N(C)S(=O)(=O)c2ccccc2)cc1)c1ccccc1", "note": "(stereo not given)", "fluorescence artifact activation": "0.07%"}
{"smiles": "O=C(NN1C(=O)/C(=C/c2ccc(O)cc2)SC1=S)c1ccccc1O", "fluorescence artifact activation": "0.14%"}
{"smiles": "COc1cccc(CN2CCNC(=O)C2CC(=O)N(C)Cc2cnccn2)c1OC", "note": "(stereo not given)", "fluorescence artifact activation": "0.09%"}
{"smiles": "CCCCNC(=O)COC(=O)c1c2c(nc3ccccc13)/C(=C\\c1cccs1)CC2", "fluorescence artifact activation": "1.6%"}
{"smiles": "CCN1CC=C2C(C#N)=C(N)C(C#N)(C#N)[C@H](c3cccc(OC)c3OC)[C@H]2C1", "fluorescence artifact activation": "0.43%"}
{"smiles": "COc1cccc(C2C=C(c3ccc(Br)s3)Nc3ncnn32)c1OC", "note": "(stereo not given)", "fluorescence artifact activation": "-0.01%"}
{"smiles": "CCCC(CCC(=O)Nc1ccc(S(N)(=O)=O)cc1)C(=O)O", "note": "(stereo not given)", "fluorescence artifact activation": "0.96%"}
{"smiles": "CCN1CC=C2C(C#N)=C(N)C(C#N)(C#N)C(CCc3ccccc3)C2C1", "note": "(stereo not given)", "fluorescence artifact activation": "0.03%"}
{"smiles": "CC(=O)Nc1sc(/C(C#N)=C/c2ccc(Cl)c(Cl)c2)nc1-c1ccc(C)cc1", "fluorescence artifact activation": "-0.03%"}
{"smiles": "O=C1CCC[C@@H]2Cc3nc4ccc(O)cc4cc3[C@@H]3CCN1[C@H]23", "fluorescence artifact activation": "1.03%"}
{"smiles": "O=c1ccc2c(-c3ccccc3)c3ccc(O)cc3oc-2c1", "fluorescence artifact activation": "12.3% (active)"}
{"smiles": "CN(Cc1ccccc1)C(=O)c1[nH]cnc1C(=O)NCc1ccccc1", "fluorescence artifact activation": "12.7% (active)"}
{"smiles": "Cc1cc(-c2ccccc2C(=O)NC2CCCCC2)on1", "fluorescence artifact activation": "0.27%"}
{"smiles": "Cc1ccc(-c2nn(-c3ccccc3)cc2/C=C2\\SC(=S)N(CCCCCC(=O)O)C2=O)o1", "fluorescence artifact activation": "3.75%"}
{"smiles": "COc1ccc2cc(CN(CC3CCCO3)C(=S)NCc3ccco3)c(=O)[nH]c2c1", "note": "(stereo not given)", "fluorescence artifact activation": "0.1%"}
{"smiles": "Cn1cccc1/C=C1\\CCC/C(=C\\c2cccn2C)C1=O", "fluorescence artifact activation": "0.94%"}
{"smiles": "S=c1[nH]nc(-c2ccc(Cl)cc2)n1-c1ccc2c(c1)OCCO2", "fluorescence artifact activation": "31.8% (active)"}
{"smiles": "NC(=O)[C@@H]1CCCNc2c(I)cc([N+](=O)[O-])cc2C(=O)N[C@@H](CCC(=O)O)C(=O)N[C@@H](CO)C(=O)N1", "fluorescence artifact activation": "0%"}
{"smiles": "N#C/C(=C/c1ccc(N2CCCCC2)o1)C(=O)Nc1ccc(Cl)cc1", "fluorescence artifact activation": "36.7% (active)"}
{"smiles": "Cc1cc(NS(C)(=O)=O)c(=O)n(Cc2cccc(F)c2)c1", "fluorescence artifact activation": "0.35%"}
{"smiles": "CC1(C)CC(=O)C(C=Nc2ccc(C(=O)c3ccccc3)cc2N=CC2=C(O)CC(C)(C)CC2=O)=C(O)C1", "fluorescence artifact activation": "0.03%"}
{"smiles": "COc1ccc(CNC(=O)c2cc3c(s2)CS(=O)C3)cc1", "note": "(stereo not given)", "fluorescence artifact activation": "0.1%"}
{"smiles": "O=C(/C=C/c1cn(CC(O)CN2CCCCCC2)c2ccccc12)c1cccs1", "note": "(stereo not given)", "fluorescence artifact activation": "5.69%"}
{"smiles": "Cc1cccc(C)c1NC(=O)CN(C1CCCCC1)S(C)(=O)=O", "fluorescence artifact activation": "0.02%"}
{"smiles": "CCn1nc(-c2ccccc2)c2nc3ccccc3nc21", "fluorescence artifact activation": "4.1%"}
{"smiles": "Cc1nnc(N/N=C/c2ccc(O)c([N+](=O)[O-])c2)[nH]c1=O", "fluorescence artifact activation": "8.03%"}
{"smiles": "CC1(c2cccc(Br)c2)NC(=O)NC1=O", "note": "(stereo not given)", "fluorescence artifact activation": "16.7% (active)"}
{"smiles": "CCn1cc(C(=O)NCCC(=O)NCCO)c(=O)c2cc3c(cc21)OCO3", "fluorescence artifact activation": "9.79%"}
{"smiles": "CCN1/C(=C\\c2ccc3ccccc3[n+]2CC)Sc2cc(C)ccc21", "fluorescence artifact activation": "20.2% (active)"}
{"smiles": "CC(=O)Nc1ccc(SCC(=O)NNC(=O)CN(C)S(=O)(=O)c2ccc(C)cc2)cc1", "fluorescence artifact activation": "70.4% (active)"}
{"smiles": "COc1cccc(S(=O)(=O)Nc2cccc(C(=O)N3CCCCCC3)c2)c1", "fluorescence artifact activation": "0.03%"}
{"smiles": "CCN(CC)c1ccc(C=Nc2cc(C)ccc2C)c(O)c1", "fluorescence artifact activation": "1.34%"}
{"smiles": "Cn1c(CN2CCCC2)nc2cc(NC(=O)COc3ccc([N+](=O)[O-])cc3)ccc21", "fluorescence artifact activation": "0.82%"}
{"smiles": "COc1ccc(-n2c(C)cc(/C=C3\\SC(=S)N(Cc4ccco4)C3=O)c2C)cc1", "fluorescence artifact activation": "91.9% (active)"}
{"smiles": "CC(C)CC1=NN2C(=N)/C(=C\\c3coc4ccccc4c3=O)C(=O)N=C2S1", "fluorescence artifact activation": "2.69%"}
{"smiles": "Cc1ccc(OCCCC(=O)NC2CCCCC2)cc1", "fluorescence artifact activation": "0%"}
{"smiles": "CC1=Nc2ccccc2/C1=C/c1nc(-c2ccc(C)s2)oc1O", "fluorescence artifact activation": "0.4%"}
{"smiles": "COc1ccccc1C(=O)NNC(=O)CCCN1C(=O)/C(=C/c2cccs2)SC1=S", "fluorescence artifact activation": "-0.02%"}
{"smiles": "Cc1cc(C)n(NC(=S)NC2CCCCC2)c(=O)c1C#N", "fluorescence artifact activation": "-0.01%"}
{"smiles": "O=C1CC(/C=C/c2ccco2)=Nc2ccccc2N1", "fluorescence artifact activation": "0.39%"}
{"smiles": "CCN(CC(=O)N1CCCC1)S(=O)(=O)c1ccc(OC)cc1", "fluorescence artifact activation": "87% (active)"}
{"smiles": "CCCN1C=CC(=CC=C(C#N)C#N)C=C1", "fluorescence artifact activation": "4.48%"}
{"smiles": "CCC(CC)c1nc(C#N)c(NC(C)c2ccccc2)o1", "note": "(stereo not given)", "fluorescence artifact activation": "0%"}
{"smiles": "O=c1[nH]c2ccccc2nc1/C=C(\\O)c1cccs1", "fluorescence artifact activation": "1.76%"}
{"smiles": "Cc1cccc(OCc2nn[nH]n2)c1C", "fluorescence artifact activation": "1.02%"}
{"smiles": "CC(=O)N1CCCc2cc(S(=O)(=O)N3CCCC(C(=O)Nc4cccc(C)c4)C3)ccc21", "note": "(stereo not given)", "fluorescence artifact activation": "0.1%"}
{"smiles": "COC(=O)C1=C(CSc2nc3c(cc2C#N)CN(C)CC3)OC(N)=C(C#N)C1c1ccc(F)cc1", "note": "(stereo not given)", "fluorescence artifact activation": "-0.02%"}
{"smiles": "COc1ccc(OC)c(NC(=S)Nc2ccccc2)c1", "fluorescence artifact activation": "-0.01%"}
{"smiles": "COc1ccc(S(=O)(=O)N2CCSC2)cc1C", "fluorescence artifact activation": "0.17%"}
{"smiles": "CCOC(=O)c1ccccc1-n1nnnc1C", "fluorescence artifact activation": "0.06%"}
{"smiles": "CN(C)c1ccc(/C=C(/C(=O)c2ccc(Cl)cc2Cl)n2cncn2)cc1", "fluorescence artifact activation": "-0.05%"}
{"smiles": "COc1ccc2[nH]c(C)c(CCN(Cc3cccs3)C(=S)Nc3ccc(F)cc3)c2c1", "fluorescence artifact activation": "1.01%"}
{"smiles": "CCCN1C(=O)/C(=C/c2ccc(N3CCOCC3)cc2)NC1=S", "fluorescence artifact activation": "131% (active)"}
{"smiles": "CCCN1C(=O)c2ccccc2NC1c1ccc(O)c(OCC)c1", "note": "(stereo not given)", "fluorescence artifact activation": "2.14%"}
{"smiles": "O=c1cc2c(c(-c3ccccc3)n1Cc1ccccc1)[C@H](CCO)NC2", "fluorescence artifact activation": "0.32%"}
{"smiles": "CC(C)Oc1ccc(/C(O)=C2/C(=O)C(=O)N(CCN3CCNCC3)C2c2cccc([N+](=O)[O-])c2)cc1", "note": "(stereo not given)", "fluorescence artifact activation": "1.8%"}
{"smiles": "COc1cc([C@@H]2[C@H]3CN(C)CC=C3C(C#N)=C(N)C2(C#N)C#N)cc2c1OCO2", "fluorescence artifact activation": "0.14%"}
{"smiles": "CCN(CC)c1ccc2cc(C(C)=O)c(=O)oc2c1", "fluorescence artifact activation": "0.03%"}
{"smiles": "CCN1C(=O)[C@@H]2[C@@H](c3ccc(-c4cccc(Cl)c4)cc3)N3CCC[C@@]3(C(=O)OC)[C@@H]2C1=O", "fluorescence artifact activation": "0.02%"}
{"smiles": "CCOc1ccc(Nc2nc(N)c([N+](=O)[O-])c(NCc3ccccc3)n2)cc1", "fluorescence artifact activation": "0.09%"}
{"smiles": "N#C/C(=C\\C=C\\c1ccccc1)c1nc(-c2ccc3c(c2)OCO3)cs1", "fluorescence artifact activation": "0.13%"}
{"smiles": "O=C(c1ccco1)N1CCN(c2ncnc3c(-c4ccc(Cl)cc4)nsc23)CC1", "fluorescence artifact activation": "43.5% (active)"}
{"smiles": "FC(F)(F)c1cccc(-c2nc(COc3ccc(Cl)cc3Cl)no2)c1", "fluorescence artifact activation": "2280% (active)"}
{"smiles": "O=C(COC(=O)Cn1cnc2ccccc21)Nc1cccc2c1C(=O)c1ccccc1C2=O", "fluorescence artifact activation": "5.29%"}
{"smiles": "CC(C)NC(=S)N/N=C/c1sc(N2CCCCC2)nc1-c1cccs1", "fluorescence artifact activation": "0.18%"}
{"smiles": "CC(CCc1ccc(O)cc1)NCCC(c1ccccc1)c1ccccc1", "note": "(stereo not given)", "fluorescence artifact activation": "13.1% (active)"}
{"smiles": "N#CCCN(C(=O)c1ccco1)c1ccccc1", "fluorescence artifact activation": "1610% (active)"}
{"smiles": "CCN(c1ccc(N=Cc2c(O)n(Cc3ccc(OC)cc3)c(=O)c3ccccc23)cc1)C(C)C", "fluorescence artifact activation": "2.13%"}
{"smiles": "O=C1c2ccccc2-c2onc3ccc(Oc4ccccc4)c1c23", "fluorescence artifact activation": "0.44%"}
{"smiles": "COC(=O)C(C)n1cnc2c(nnn2Cc2ccc(Cl)cc2)c1=O", "note": "(stereo not given)", "fluorescence artifact activation": "0.03%"}
{"smiles": "COC(=O)c1ccc2c(c1)NC1=C(C(=O)CC(C)(C)C1)C(c1ccncc1)N2", "note": "(stereo not given)", "fluorescence artifact activation": "0.26%"}
{"smiles": "C[C@H]1CN([C@@H](C)CO)C(=O)c2cccc(NC(=O)c3nc4ccccc4s3)c2O[C@H]1CN(C)C(=O)Nc1ccc(F)cc1", "fluorescence artifact activation": "0.31%"}
{"smiles": "CCN(CC)C(=O)Cn1c(C)c(/C=C/c2cc[n+](C)cc2)c2ccccc21", "fluorescence artifact activation": "0.06%"}
{"smiles": "O=[N+]([O-])c1cc(-c2ccn[nH]2)ccc1Cl", "fluorescence artifact activation": "-0.08%"}
{"smiles": "COc1ccc(NC(=O)c2cccc(-c3ccc(O)cc3)c2)cn1", "fluorescence artifact activation": "-0.04%"}
{"smiles": "Fc1ccc(-c2nnc(-c3ccc(Cl)cc3Cl)o2)cc1", "fluorescence artifact activation": "12.9% (active)"}
{"smiles": "CCOCCn1c(CN2CCN(CC)CC2)nc2c1c(=O)n(C)c(=O)n2C", "fluorescence artifact activation": "21.1% (active)"}
{"smiles": "COc1ccc(N(CC(=O)Nc2ccccc2C(=O)NCC(C)C)S(C)(=O)=O)cc1", "fluorescence artifact activation": "0.65%"}
{"smiles": "CCOC(=O)c1c(-c2ccccc2)csc1NC(=O)/C(C#N)=C/c1ccc(O)c(OC)c1", "fluorescence artifact activation": "6.3%"}
{"smiles": "COCCN1C(=O)/C(=C/c2ccc(N3CCCC3)cc2C)SC1=S", "fluorescence artifact activation": "0.17%"}
{"smiles": "O=C(NCc1ccc(OC(F)(F)F)cc1)c1cccc2c1C(=O)c1ccc(N3CCCCC3)cc1S2(=O)=O", "fluorescence artifact activation": "0.89%"}
{"smiles": "CC(=O)Oc1ccc(N2C(=O)C3C(C2=O)C(C(=O)c2ccc(Cl)cc2)N2CCCC32)cc1", "note": "(stereo not given)", "fluorescence artifact activation": "12.2% (active)"}
{"smiles": "COc1ccccc1NS(=O)(=O)c1cc(NC(=O)CCNC(C)=O)ccc1N1CCCCC1", "fluorescence artifact activation": "0.74%"}
{"smiles": "CN(C)c1ccc(NC2=C([N+](=O)[O-])CS(=O)(=O)C2)cc1", "fluorescence artifact activation": "3.15%"}
{"smiles": "CCOC(=O)N1CCC(Nc2cccc(SC)c2)CC1", "fluorescence artifact activation": "97.8% (active)"}
{"smiles": "CN1CC=C2C(C#N)=C(N)C(C#N)(C#N)[C@H](c3cccs3)[C@H]2C1", "fluorescence artifact activation": "0.05%"}
{"smiles": "O=C(Cn1c(C(F)(F)F)nc2ccccc21)NCCN1CCCC1", "fluorescence artifact activation": "0.11%"}
{"smiles": "CCN(CC)c1ccc(/C=c2/sc3nnc(-c4ccccc4C)n3c2=O)cc1", "fluorescence artifact activation": "0.53%"}
{"smiles": "COc1ccc(CCNC(=O)CN(C)S(=O)(=O)c2ccc3c(c2)CCC(=O)N3)cc1OC", "fluorescence artifact activation": "-0.01%"}
{"smiles": "NC(=O)c1cc2ccc(O)cc2oc1=NCc1ccccc1", "fluorescence artifact activation": "0.04%"}
{"smiles": "COc1cccc2c1C(=O)c1c(O)c3c(c(O)c1C2=O)CC(O)(C(=O)CO)CC3OC1CC(N(C)C)C(O)C(C)O1", "note": "(stereo not given)", "fluorescence artifact activation": "40.5% (active)"}
{"smiles": "CC(=O)Nc1ccc(S(=O)(=O)N2CCN3CCCC3C2)cc1", "note": "(stereo not given)", "fluorescence artifact activation": "-0.04%"}
{"smiles": "Cc1ccc(N/C=C2/Sc3ccccc3NC2=O)cc1", "fluorescence artifact activation": "0.14%"}
{"smiles": "CCN1/C(=C\\c2ccc3cc(C)ccc3[n+]2CC)Sc2cc(C)c(C)cc21", "fluorescence artifact activation": "0.1%"}
{"smiles": "CCCCc1ccc(NC(=O)c2cnccn2)cc1", "fluorescence artifact activation": "9.08%"}
